Data taken from ChEMBL document CHEMBL4118097, “Selective Inhibitors of Dual Leucine Zipper Kinase (DLK, MAP3K12) with Activity in a Model of Alzheimer's Disease” (J Med Chem, 2017).

Tests used:
[1] = target: Serine/threonine-protein kinase Chk2 (Homo sapiens) (UniProt O96017); experiment: Inhibition of recombinant full length His-tagged human CHK2 expressed in baculovirus expression system at 1 uM by FRET assay relative to control
[2] = target: Serine/threonine-protein kinase BRSK1 (Homo sapiens) (UniProt Q8TDC3); experiment: Inhibition of recombinant full length GST-tagged human BrSK1 expressed in baculovirus expression system at 1 uM by FRET assay relative to control
Procedure, shortened: (§1)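 Single-concentration screen at 1 μM in Life Technologies SelectScreen, across a 220-kinase panel. Z′-LYTE format measures phosphorylation of a labeled peptide by FRET. Results are reported as percent inhibition.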

[3] = target: Tyrosine-protein kinase ABL1 (Homo sapiens) (UniProt P00519); experiment: Inhibition of recombinant GST/His-tagged human Abl (118 to 535 residues) at 1 uM by FRET assay relative to control
Chain of Tyrosine-protein kinase ABL1 (Homo sapiens) (P00519 whole entry, the tested form may be a part): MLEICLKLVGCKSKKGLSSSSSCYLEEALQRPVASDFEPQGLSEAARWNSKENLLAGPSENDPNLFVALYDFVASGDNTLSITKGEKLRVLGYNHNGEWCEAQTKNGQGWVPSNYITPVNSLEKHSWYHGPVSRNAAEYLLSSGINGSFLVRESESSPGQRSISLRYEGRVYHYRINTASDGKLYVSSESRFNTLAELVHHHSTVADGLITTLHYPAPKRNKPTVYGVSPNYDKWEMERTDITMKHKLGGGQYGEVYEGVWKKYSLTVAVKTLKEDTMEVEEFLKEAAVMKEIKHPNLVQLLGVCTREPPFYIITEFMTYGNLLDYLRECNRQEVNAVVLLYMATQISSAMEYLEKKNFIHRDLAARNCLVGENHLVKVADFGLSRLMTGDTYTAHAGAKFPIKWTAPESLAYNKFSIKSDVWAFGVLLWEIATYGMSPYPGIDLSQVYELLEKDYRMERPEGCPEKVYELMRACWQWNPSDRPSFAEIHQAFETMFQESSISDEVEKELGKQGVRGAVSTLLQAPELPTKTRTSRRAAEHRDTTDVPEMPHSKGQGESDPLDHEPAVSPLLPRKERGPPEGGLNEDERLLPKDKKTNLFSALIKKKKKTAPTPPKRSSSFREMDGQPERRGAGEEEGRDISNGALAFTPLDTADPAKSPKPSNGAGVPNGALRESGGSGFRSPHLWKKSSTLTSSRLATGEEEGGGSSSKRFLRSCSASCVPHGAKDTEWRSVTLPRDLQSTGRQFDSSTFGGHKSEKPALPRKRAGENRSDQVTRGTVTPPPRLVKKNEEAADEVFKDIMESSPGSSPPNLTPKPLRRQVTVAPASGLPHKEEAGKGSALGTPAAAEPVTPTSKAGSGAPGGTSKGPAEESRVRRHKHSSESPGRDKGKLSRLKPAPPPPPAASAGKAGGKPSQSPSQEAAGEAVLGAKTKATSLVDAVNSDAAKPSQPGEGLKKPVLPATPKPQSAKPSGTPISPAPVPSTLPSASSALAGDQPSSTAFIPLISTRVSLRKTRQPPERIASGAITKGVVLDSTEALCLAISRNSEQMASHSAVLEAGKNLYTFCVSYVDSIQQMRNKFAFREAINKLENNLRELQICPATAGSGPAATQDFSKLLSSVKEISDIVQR
Procedure, shortened: (§2)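 Single-point screen at 1 μM compound in a 220-kinase panel run by Life Technologies (SelectScreen). Z′-LYTE format: phosphorylation of a labeled peptide substrate read by FRET. Values are reported as percent inhibition.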

[4] = target: Vascular endothelial growth factor receptor 2 (Homo sapiens) (UniProt P35968); experiment: Inhibition of recombinant His-tagged human KDR cytoplasmic domain (789 to 1356 residues) expressed in baculovirus expression system at 1 uM by FRET assay relative to control; procedure, shortened: as §2
[5] = target: Tyrosine-protein kinase JAK3 (Homo sapiens) (UniProt P52333); experiment: Inhibition of recombinant GST-tagged human JAK3 catalytic domain (781 to 1124 residues) expressed in baculovirus expression system at 1 uM by FRET relative to control; procedure, shortened: as §2
[6] = target: Interleukin-1 receptor-associated kinase 1 (Homo sapiens) (UniProt P51617); experiment: Inhibition of recombinant GST-tagged human IRAK1 (194 to 712 residues) expressed in baculovirus expression system at 1 uM by FRET relative to control; procedure, shortened: as §2
Chain of Interleukin-1 receptor-associated kinase 1 (Homo sapiens) (P51617 whole entry, looked up, the tested form may be a part): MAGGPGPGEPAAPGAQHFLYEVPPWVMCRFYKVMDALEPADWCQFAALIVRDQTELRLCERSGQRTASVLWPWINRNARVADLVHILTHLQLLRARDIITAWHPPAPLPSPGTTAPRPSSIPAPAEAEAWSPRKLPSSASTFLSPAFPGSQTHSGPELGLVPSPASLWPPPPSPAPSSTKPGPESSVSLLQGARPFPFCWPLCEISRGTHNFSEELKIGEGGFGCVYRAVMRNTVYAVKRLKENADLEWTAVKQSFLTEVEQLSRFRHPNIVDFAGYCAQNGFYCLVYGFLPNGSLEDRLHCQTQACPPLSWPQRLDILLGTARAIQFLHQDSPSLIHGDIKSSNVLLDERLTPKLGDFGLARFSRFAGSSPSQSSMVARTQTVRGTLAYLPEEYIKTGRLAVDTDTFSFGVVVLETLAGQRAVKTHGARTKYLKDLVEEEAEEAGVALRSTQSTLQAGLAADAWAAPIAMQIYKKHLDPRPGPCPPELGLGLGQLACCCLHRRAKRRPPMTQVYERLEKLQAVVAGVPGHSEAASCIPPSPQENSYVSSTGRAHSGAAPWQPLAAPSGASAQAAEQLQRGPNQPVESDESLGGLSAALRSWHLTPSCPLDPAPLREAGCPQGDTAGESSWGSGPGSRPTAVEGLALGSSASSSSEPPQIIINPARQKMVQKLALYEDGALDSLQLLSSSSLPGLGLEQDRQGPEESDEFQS

[7] = target: Protein kinase C beta type (Homo sapiens) (UniProt P05771); experiment: Inhibition of PKCbeta1 (unknown origin) at 1 uM by FRET assay relative to control
[8] = target: Serine/threonine-protein kinase pim-1 (Homo sapiens) (UniProt P11309); experiment: Inhibition of full length His-tagged human PIM1 expressed in baculovirus expression system at 1 uM by FRET assay relative to control
[9] = target: Phosphatidylinositol 4,5-bisphosphate 3-kinase catalytic subunit alpha isoform (Homo sapiens) (UniProt P42336); experiment: Inhibition of PI3KA (unknown origin) at 1 uM by FRET assay relative to control
[10] = target: Serine/threonine-protein kinase NLK (Homo sapiens) (UniProt Q9UBE8); experiment: Inhibition of recombinant full length GST-tagged human NLK expressed in baculovirus expression system at 1 uM by FRET assay relative to control; procedure, shortened: as §1
[11] = target: Myosin light chain kinase, smooth muscle (Homo sapiens) (UniProt Q15746); experiment: Inhibition of recombinant human full length N-terminal GST-tagged smMLCK catalytic domain expressed in baculovirus expression system at 1 uM by FRET assay relative to control
[12] = target: Maternal embryonic leucine zipper kinase (Homo sapiens) (UniProt Q14680); experiment: Inhibition of recombinant GST-tagged human MELK expressed in baculovirus expression system at 1 uM by FRET assay relative to control; procedure, shortened: as §2
Chain of Maternal embryonic leucine zipper kinase (Homo sapiens) (Q14680 whole entry, looked up): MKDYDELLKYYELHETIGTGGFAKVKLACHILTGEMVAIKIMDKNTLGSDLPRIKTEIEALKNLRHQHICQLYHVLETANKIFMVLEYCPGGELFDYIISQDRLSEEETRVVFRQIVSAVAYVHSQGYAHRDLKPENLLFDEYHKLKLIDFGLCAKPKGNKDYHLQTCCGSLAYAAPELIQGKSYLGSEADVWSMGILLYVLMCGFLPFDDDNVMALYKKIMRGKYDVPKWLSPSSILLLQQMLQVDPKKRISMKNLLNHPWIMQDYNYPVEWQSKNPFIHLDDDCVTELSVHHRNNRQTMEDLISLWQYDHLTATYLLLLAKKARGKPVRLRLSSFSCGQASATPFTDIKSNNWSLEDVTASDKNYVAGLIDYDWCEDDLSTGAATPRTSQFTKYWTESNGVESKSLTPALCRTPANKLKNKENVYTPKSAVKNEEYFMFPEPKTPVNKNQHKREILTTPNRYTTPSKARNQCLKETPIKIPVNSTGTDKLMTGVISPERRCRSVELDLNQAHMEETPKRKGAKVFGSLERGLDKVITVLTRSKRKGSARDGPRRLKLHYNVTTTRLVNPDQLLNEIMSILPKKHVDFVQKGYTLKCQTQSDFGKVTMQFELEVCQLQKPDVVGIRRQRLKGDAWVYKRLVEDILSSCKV

[13] = target: Dual specificity mitogen-activated protein kinase kinase 1 (Homo sapiens) (UniProt Q02750); experiment: Inhibition of recombinant full length His-tagged human MEK1 expressed in baculovirus expression system at 1 uM by FRET assay relative to control
[14] = target: Angiopoietin-1 receptor (Homo sapiens) (UniProt Q02763); experiment: Inhibition of recombinant GST-tagged human Tie2 cytoplasmic domain (817 to 1101 residues) expressed in baculovirus expression system at 1 uM by FRET assay relative to control; procedure, shortened: as §2
[15] = target: TGF-beta receptor type-1 (Homo sapiens) (UniProt P36897); experiment: Inhibition of recombinant full length N-terminal GST-tagged human TGFBR1 (200 to 503 residues) expressed in baculovirus expression system at 1 uM by FRET assay relative to control
Chain of TGF-beta receptor type-1 (Homo sapiens) (P36897 whole entry, the tested form may be a part): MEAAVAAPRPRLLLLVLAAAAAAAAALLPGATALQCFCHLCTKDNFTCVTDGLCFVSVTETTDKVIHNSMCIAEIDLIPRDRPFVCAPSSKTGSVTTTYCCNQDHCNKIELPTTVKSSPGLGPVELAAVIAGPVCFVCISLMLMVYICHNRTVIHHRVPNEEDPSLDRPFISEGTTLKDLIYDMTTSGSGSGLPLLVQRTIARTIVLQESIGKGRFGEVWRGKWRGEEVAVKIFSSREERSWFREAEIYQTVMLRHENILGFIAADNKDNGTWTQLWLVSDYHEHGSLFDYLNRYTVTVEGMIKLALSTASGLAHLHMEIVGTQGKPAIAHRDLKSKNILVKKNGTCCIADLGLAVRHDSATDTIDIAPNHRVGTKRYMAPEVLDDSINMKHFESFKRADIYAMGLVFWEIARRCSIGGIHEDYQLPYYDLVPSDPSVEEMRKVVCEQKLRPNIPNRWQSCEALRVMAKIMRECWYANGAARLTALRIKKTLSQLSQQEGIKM

[16] = target: SRSF protein kinase 1 (Homo sapiens) (UniProt Q96SB4); experiment: Inhibition of recombinant full length His-tagged human SRPK1 expressed in baculovirus expression system at 1 uM by FRET assay relative to control
Chain of SRSF protein kinase 1 (Homo sapiens) (Q96SB4 whole entry, the tested form may be a part): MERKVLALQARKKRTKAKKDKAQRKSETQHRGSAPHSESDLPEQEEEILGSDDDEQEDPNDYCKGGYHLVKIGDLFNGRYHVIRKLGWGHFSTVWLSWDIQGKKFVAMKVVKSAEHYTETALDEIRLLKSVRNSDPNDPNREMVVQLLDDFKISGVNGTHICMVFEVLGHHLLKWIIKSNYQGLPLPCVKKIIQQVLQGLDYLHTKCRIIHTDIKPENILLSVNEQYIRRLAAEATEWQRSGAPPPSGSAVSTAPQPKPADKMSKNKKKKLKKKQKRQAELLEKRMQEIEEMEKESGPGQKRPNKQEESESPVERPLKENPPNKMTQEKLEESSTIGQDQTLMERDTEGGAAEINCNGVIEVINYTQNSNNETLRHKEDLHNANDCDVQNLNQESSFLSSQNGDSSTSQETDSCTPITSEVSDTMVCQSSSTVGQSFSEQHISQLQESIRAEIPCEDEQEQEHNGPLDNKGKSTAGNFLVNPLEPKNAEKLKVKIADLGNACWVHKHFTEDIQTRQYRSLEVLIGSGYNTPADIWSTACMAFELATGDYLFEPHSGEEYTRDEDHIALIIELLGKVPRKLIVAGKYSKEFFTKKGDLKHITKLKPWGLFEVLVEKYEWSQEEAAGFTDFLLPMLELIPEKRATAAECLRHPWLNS

[17] = target: Serine/threonine-protein kinase Sgk3 (Homo sapiens) (UniProt Q96BR1); experiment: Inhibition of recombinant full length GST-tagged human SGK3 catalytic domain (87 to 496 residues) expressed in baculovirus expression system at 1 uM by FRET assay relative to control; procedure, shortened: as §1
[18] = target: Proto-oncogene tyrosine-protein kinase ROS (Homo sapiens) (UniProt P08922); experiment: Inhibition of recombinant GST-tagged human Ros cytoplasmic domain expressed in baculovirus expression system at 1 uM by FRET assay relative to control; procedure, shortened: as §2
[19] = target: cGMP-dependent protein kinase 1 (Homo sapiens) (UniProt Q13976); experiment: Inhibition of PKG1alpha (unknown origin) at 1 uM by FRET assay relative to control
[20] = target: Gamma-aminobutyric acid type B receptor subunit 1 (Homo sapiens) (UniProt Q9UBS5); experiment: Binding affinity to GABA-B1b (unknown origin) at 10 uM relative to control
Procedure, shortened: (§3)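 Broad radioligand-binding and enzyme screening panel covering 42 targets (biogenic amine and neuropeptide receptors, ion channels, neurotransmitter transporters, acetylcholinesterase). Single test concentration of 10 μM. Results expressed as binding relative to control, with a hit defined as >50% of control.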

[21] = target: Muscarinic acetylcholine receptor M1 (Homo sapiens) (UniProt P11229); experiment: Binding affinity to recombinant human M1 acetylcholine receptor at 10 uM relative to control; procedure, shortened: as §3
[22] = target: Substance-P receptor (Homo sapiens) (UniProt P25103); experiment: Binding affinity to recombinant human NK1 receptor at 10 uM relative to control; procedure, shortened: as §3
[23] = target: 5-hydroxytryptamine receptor 3A (Homo sapiens) (UniProt P46098); experiment: Binding affinity to 5HT3 receptor (unknown origin) receptor at 10 uM relative to control; procedure, shortened: as §3
[24] = target: Acetylcholinesterase (Homo sapiens) (UniProt P22303); experiment: Binding affinity to acetylcholinesterase (unknown origin) at 10 uM relative to control; procedure, shortened: as §3
Chain of Acetylcholinesterase (Homo sapiens) (P22303 whole entry): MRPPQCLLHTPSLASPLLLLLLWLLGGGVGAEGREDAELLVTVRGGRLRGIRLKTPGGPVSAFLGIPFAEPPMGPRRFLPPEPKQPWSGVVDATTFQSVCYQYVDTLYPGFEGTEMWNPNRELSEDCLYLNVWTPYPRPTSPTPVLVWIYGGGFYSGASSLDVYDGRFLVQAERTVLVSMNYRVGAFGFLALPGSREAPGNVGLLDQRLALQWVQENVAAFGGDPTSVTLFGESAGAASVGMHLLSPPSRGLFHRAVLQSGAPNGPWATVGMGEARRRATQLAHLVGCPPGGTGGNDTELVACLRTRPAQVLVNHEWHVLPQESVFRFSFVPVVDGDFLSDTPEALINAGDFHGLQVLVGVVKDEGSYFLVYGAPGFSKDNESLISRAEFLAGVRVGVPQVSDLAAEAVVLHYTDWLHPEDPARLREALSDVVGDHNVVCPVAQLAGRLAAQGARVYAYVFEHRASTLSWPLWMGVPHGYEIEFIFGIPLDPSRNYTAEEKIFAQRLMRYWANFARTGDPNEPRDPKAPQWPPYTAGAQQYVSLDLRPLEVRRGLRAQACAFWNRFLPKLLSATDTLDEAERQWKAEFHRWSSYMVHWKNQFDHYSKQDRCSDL

Chain of Serine/threonine-protein kinase Chk2 (Homo sapiens) (O96017 whole entry): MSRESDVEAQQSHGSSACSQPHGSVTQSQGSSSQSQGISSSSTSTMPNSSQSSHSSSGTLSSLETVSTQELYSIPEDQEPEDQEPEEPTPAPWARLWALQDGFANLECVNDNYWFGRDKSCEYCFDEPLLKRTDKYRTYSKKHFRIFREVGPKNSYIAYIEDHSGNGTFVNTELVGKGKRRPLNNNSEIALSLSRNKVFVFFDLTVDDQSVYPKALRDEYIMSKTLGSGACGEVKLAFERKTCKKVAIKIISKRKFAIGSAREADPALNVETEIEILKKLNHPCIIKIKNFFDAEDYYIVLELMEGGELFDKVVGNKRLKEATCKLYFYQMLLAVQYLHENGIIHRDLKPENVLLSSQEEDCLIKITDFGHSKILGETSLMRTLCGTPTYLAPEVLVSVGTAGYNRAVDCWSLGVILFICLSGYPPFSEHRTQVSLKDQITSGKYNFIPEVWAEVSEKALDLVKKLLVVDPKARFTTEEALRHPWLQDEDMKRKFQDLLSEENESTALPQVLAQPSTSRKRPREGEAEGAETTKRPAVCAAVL

**Q.** Which inhibition [1] does the source give for `Nc1ncc(-c2cc([C@H]3[C@@H]4CN(C5COC5)C[C@@H]43)n(CC3CC3)n2)cc1C(F)(F)F` here?
**A.** 16.3%

**Q.** What about the inhibition [2] of the same molecule?
**A.** -0.3%

**Q.** What about the inhibition [3] of the same molecule?
**A.** 14.9%

**Q.** What about the inhibition [4] of the same molecule?
**A.** 35%

**Q.** What about the inhibition [5] of the same molecule?
**A.** 24.6%

**Q.** What about the inhibition [6] of the same molecule?
**A.** -6.1%

**Q.** And the inhibition [7]?
**A.** -7.3%

**Q.** And the inhibition [8]?
**A.** -4%

**Q.** And the inhibition [9]?
**A.** -9.8%

**Q.** What about the inhibition [10] of the same molecule?
**A.** -4.7%

**Q.** And the inhibition [11]?
**A.** 11.7%

**Q.** And the inhibition [12]?
**A.** 12.6%

**Q.** And the inhibition [13]?
**A.** 0%

**Q.** What about the inhibition [14] of the same molecule?
**A.** 4.6%

**Q.** And the inhibition [15]?
**A.** 11.7%

**Q.** What about the inhibition [16] of the same molecule?
**A.** -1.7%

**Q.** And the inhibition [17]?
**A.** -0.1%

**Q.** What about the inhibition [18] of the same molecule?
**A.** 40.1%

**Q.** What about the inhibition [19] of the same molecule?
**A.** -1.1%

**Q.** And the Activity [20]?
**A.** > 50%

**Q.** What about the Activity [21] of the same molecule?
**A.** > 50%

**Q.** And the Activity [22]?
**A.** > 50%

**Q.** What about the Activity [23] of the same molecule?
**A.** > 50%

**Q.** What about the Activity [24] of the same molecule?
**A.** > 50%

**Q.** For `CC(C)n1nc(-c2cnc(N)c(OC(F)(F)F)c2)cc1[C@H]1[C@@H]2CN(C3COC3)C[C@@H]21`, which inhibition [1] is on record?
**A.** 12.8%

**Q.** What about the inhibition [2] of the same molecule?
**A.** 5.8%

**Q.** And the inhibition [3]?
**A.** 10.9%

**Q.** And the inhibition [4]?
**A.** 10.6%

**Q.** And the inhibition [5]?
**A.** 21.9%

**Q.** What about the inhibition [6] of the same molecule?
**A.** 8%

**Q.** What about the inhibition [7] of the same molecule?
**A.** 1.1%

**Q.** And the inhibition [8]?
**A.** -4.6%

**Q.** And the inhibition [9]?
**A.** -2.7%

**Q.** And the inhibition [10]?
**A.** -4.5%

**Q.** What about the inhibition [11] of the same molecule?
**A.** 19.6%

**Q.** And the inhibition [12]?
**A.** 30.4%

**Q.** And the inhibition [13]?
**A.** 14.8%

**Q.** And the inhibition [14]?
**A.** 13.7%

**Q.** And the inhibition [15]?
**A.** 1.6%

**Q.** What about the inhibition [16] of the same molecule?
**A.** 1%

**Q.** What about the inhibition [17] of the same molecule?
**A.** 6.1%

**Q.** What about the inhibition [18] of the same molecule?
**A.** 37%

**Q.** And the inhibition [19]?
**A.** 0.1%

**Q.** And the Activity [20]?
**A.** > 50%

**Q.** What about the Activity [21] of the same molecule?
**A.** > 50%

**Q.** And the Activity [22]?
**A.** > 50%

**Q.** And the Activity [23]?
**A.** > 50%

**Q.** And the Activity [24]?
**A.** > 50%
